Test results taken from ChEMBL document CHEMBL1147135, “9-(2-C-Cyano-2-deoxy-beta-D-arabino-pentofuranosyl)guanine, a potential antitumor agent against B-lymphoma infected with Kaposi's sarcoma-associated herpesvirus” (J Med Chem, 2007).
The source made the active and inactive calls. The rule behind the calls is not given here.

Key:
Human gammaherpesvirus 8 [1] = assay: Cytotoxicity against Kaposi's sarcoma-associated herpesvirus infected BC3 cells after 120 hrs by MTT assay; type: functional, organism-based; details: Human gammaherpesvirus 8, BC-3, 120 h
In short: (§1)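 KSHV-positive PEL lines (BC2, BC3) and herpesvirus-negative B-lymphoma DG75 exposed to varying nucleoside concentrations for 120 h, then cell viability assay; OD 560 nm, untreated cells of each line set as 100%. Six replicate wells per experiment; IC50 as mean ± SD of three separate experiments.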

[2] = Cytotoxicity against DG75 cells after 120 hrs by MTT assay; type: cell-based; details: Homo sapiens, DG-75, 120 h; in short: as §1
Human gammaherpesvirus 8 [3] = assay: Cytotoxicity against Kaposi's sarcoma-associated herpesvirus infected BC2 cells after 120 hrs by MTT assay; type: functional, organism-based; details: Human gammaherpesvirus 8, BC-2, 120 h; in short: as §1
Human gammaherpesvirus 8 [4] = assay: Cytotoxicity against Kaposi's sarcoma-associated herpesvirus infected BC3 cells in presence of 50 uM adenosine after 72 hrs; type: functional, organism-based; details: BC-3
In short: (§2)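 BC3 cells seeded at 10⁴ cells/mL, given graded compound concentrations plus one common nucleoside (final 50 µM) added simultaneously, in triplicate; 3 days (72 h) at 37 °C, humidified 5% CO₂; growth inhibition read by MTT assay.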

Human gammaherpesvirus 8 [5] = assay: Cytotoxicity against Kaposi's sarcoma-associated herpesvirus infected BC3 cells in presence of 50 uM thymidine after 72 hrs; type: functional, organism-based; details: BC-3; in short: as §2
BC-3 = assay: Inhibition of RNA synthesis in KSHV infected BC3 cells assessed as [3H]guanosine incorporation after 1 hr; type: functional, Homo sapiens
In short: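 BC3 cells (2.5 × 10⁵ cells/mL) cultured 24 h, then compound added for 1 h; before harvest, 30 min pulse label with [³H]thymidine for DNA or tritiated ribonucleoside for RNA (guanosine in text, uridine in legend); synthesis measured as radiolabel incorporation.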

| SMILES | IC50 (Human gammaherpesvirus 8 [1]) | IC50 [2] | IC50 (Human gammaherpesvirus 8 [3]) | Activity (Human gammaherpesvirus 8 [4]) | Activity (Human gammaherpesvirus 8 [5]) | Inhibition (BC-3) |
| --- | --- | --- | --- | --- | --- | --- |
| N#C[C@H]1[C@H](O)[C@@H](CO)O[C@H]1n1ccc(N)nc1=O [TAS-109] | 0.23 µM | 0.21 µM | 0.13 µM | – | – | – |
| N#C[C@H]1[C@H](O)[C@@H](CO)O[C@H]1n1cnc2c(O)nc(N)nc21 | 1.14 µM | > 15 µM | 7.61 µM | inactive | inactive | 80% |
| O=c1[nH]c(=O)n([C@H]2C[C@H](O)[C@@H](CO)O2)cc1/C=C/Br [BRIVUDINE] | > 15 µM | > 15 µM | > 15 µM | – | – | – |
| N#C[C@H]1[C@H](O)[C@@H](CO)O[C@H]1n1cnc2cnc(N)nc21 | > 15 µM | > 15 µM | > 15 µM | – | – | – |
| N#C[C@@H]1[C@H](O)[C@@H](CO)O[C@H]1n1cnc2c(=O)[nH]c(N)nc21 | 1.73 µM | > 15 µM | 2.61 µM | – | – | – |
| Nc1nc2c(ncn2COC(CO)CO)c(=O)[nH]1 [GANCICLOVIR] | 70 µM | > 100 µM | 81 µM | – | – | – |
| N#C[C@H]1[C@H](O)[C@@H](CO)O[C@H]1n1cnc2c(Cl)nc(N)nc21 | 1.48 µM | > 15 µM | 1.73 µM | – | – | – |
| COc1nc(N)nc2c1ncn2[C@@H]1O[C@H](CO)[C@@H](O)[C@@H]1C#N | 0.79 µM | > 15 µM | 1.51 µM | – | – | – |
| N#C[C@H]1[C@H](O)[C@@H](CO)O[C@H]1n1cnc2c(N)nc(N)nc21 | 0.47 µM | > 15 µM | 1.56 µM | – | – | – |
| Nc1nc2c(ncn2COCCO)c(=O)[nH]1 [ACYCLOVIR] | > 100 µM | > 100 µM | > 100 µM | – | – | – |
| N#C[C@H]1[C@H](O)[C@@H](CO)O[C@H]1n1cnc2c(N)ncnc21 | > 15 µM | > 15 µM | > 15 µM | – | – | – |
